Insulin prom act: TRM-6 insulin promoter activation. TRM-6 cells, insulin promoter eGFP reporter, imaging; plate-scaled: unstimulated 0, stimulated control 100. activation, % at 2 µM. actives 0.81% (n = 130,000);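 active = activation at 2 µM above a set limit, confirmed on inspection of the cell images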;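 note: share of cells whose green reporter signal exceeds an intensity cutoff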
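Test system: human fetal islet-derived TRM-6 cells with tamoxifen-inducible insulin promoter–eGFP reporter. Compound dosing: 2 µM final, single concentration. Incubation: tamoxifen pre-incubation 15 h overnight, then compound exposure 48 h at 37 °C. Signal: fixed-cell fluorescence microscopy, eGFP plus Hoechst.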
Active calls of the source: *; [ ] = remark or other dose. The full list was thinned out, with hits kept by preference.

For O=C1CCCCC1C(Nc1ccc(Cl)cc1)c1ccccc1 (stereo unspecified) the results were Insulin prom act 214*.
`O=C(CCC(=O)OCCCC(F)(F)C(F)(F)F)Nc1ccccc1` gave Insulin prom act -9.
Screening CNc1nc(C)nc(-n2nc(C)cc2C)n1 returned Insulin prom act 660*.
`c1ccc2c(c1)CCN(Cc1nnnn1Cc1ccc3c(c1)OCO3)C2` gave Insulin prom act -7.
`COc1ccc(/C=C/C2=NN(Cc3ccccc3)C(=O)CC2)cc1` gave Insulin prom act 388*.
`O=[N+]([O-])c1ccc(N2N=C(c3ccco3)CC2c2ccccc2)cc1` (stereo unspecified) gave Insulin prom act 106.
O=C(c1cc2c(cc1Br)OCCCO2)N1CCCCC1 was read as Insulin prom act 4.
Screening Cc1cc(C(=O)CSc2nnc(-c3cccs3)o2)c(C)n1-c1ccccc1 returned Insulin prom act 3.
`CC(=O)Nc1nc(-c2ccccc2)nc(C)c1C(C)=O` gave Insulin prom act -3.
For CC1(C)OC(C)(C)/C(=C/Nc2ccccc2)C1=O the results were Insulin prom act 0.
O=C1c2cccnc2C(O)N1Cc1ccc(F)cc1 (stereo unspecified) was read as Insulin prom act 6.
`CC(C)NC(=O)CC(=O)N/N=C/c1ccc(F)cc1` gave Insulin prom act -7.
CCSc1nnc(NC(=O)c2ccccn2)s1 was read as Insulin prom act 178.
CCN1CCN(C2=CC3=CC(=C(C#N)C#N)CCC3CC2)CC1 (stereo unspecified) was read as Insulin prom act 614*[fluoresces].
Screening CC(C)=CC(=O)OCC(=O)NC1CCCc2ccccc21 (stereo unspecified) returned Insulin prom act -5.
Screening CCOC(=O)c1c(-c2ccccc2)oc2ccc(OC)cc12 returned Insulin prom act 0.
O=C(CSc1nnc(-c2ccco2)o1)NC1CCCCC1 was read as Insulin prom act 0.
Cc1cc(NC(=O)c2ccc(S(=O)(=O)N(C)CC3CCCO3)cc2)no1 (stereo unspecified) was read as Insulin prom act 414*.
Screening COC(=O)c1ccc(COC(=O)CCC(=O)c2cccs2)cc1 returned Insulin prom act 0.
Screening CC(=O)c1cn(CC(=O)Nc2ccc(C)cc2)c2ccccc12 returned Insulin prom act 7.
For CC(=O)c1ccc2cccc3c2c1N=CN3C the results were Insulin prom act 130*.
`CC(C)CN1C(=O)/C(=C/c2cccs2)NC1=S` gave Insulin prom act 431*.
CNC(=O)[C@@H]1C[C@H]1[C@@H](NC(=O)OCc1ccccc1)c1ccccc1 was read as Insulin prom act 255*.
`Cc1cccc(C)c1NC(=O)C1(NC(=O)C2CCCN2C(=O)OC(C)(C)C)CCCCC1` (stereo unspecified) gave Insulin prom act 171*.
CC1(C)CC(=O)C2=C(C1)N(c1ccccc1)C(=O)C2(O)C(F)(F)F (stereo unspecified) was read as Insulin prom act -4.
For CN(C)C(=O)Cn1c(SCC(=O)NC2CCCCC2)nc2ccccc21 the results were Insulin prom act -5.
For Cc1ccc(-n2nc(C)cc2NC(=O)c2ccc(C)s2)cc1 the results were Insulin prom act -3.
Cc1cc(=O)oc2c(CN3CC(C)OC(C)C3)c(O)c(Cl)cc12 (stereo unspecified) was read as Insulin prom act 8.
`Nc1cc(C(=O)OCC(=O)NCc2ccco2)ccc1Cl` gave Insulin prom act -9.
Screening CCNC(=O)NCCc1c[nH]c2ccc(Cl)cc12 returned Insulin prom act 9.
COC(=O)c1cccc(NC(=O)/C=C/c2ccc([N+](=O)[O-])cc2)c1 was read as Insulin prom act 0.
Screening CC(=O)COC(=O)c1cccc(N2C(=O)C3C4C=CC(C4)C3C2=O)c1 (stereo unspecified) returned Insulin prom act -12.
CC(C)CCNC(=O)NC(=O)COC(=O)C1=COCCO1 was read as Insulin prom act -78.
For COC(=O)c1[nH]c2ccc(C)cc2c1NC(=O)CN1CCCc2ccccc21 the results were Insulin prom act 166.
`COc1ccc2[nH]c3c(NCCC4=CCCCC4)ncnc3c2c1` gave Insulin prom act -65.
`O=C(CN1CCOCC1)N1CCN(S(=O)(=O)c2ccccc2)C1c1ccccc1` (stereo unspecified) gave Insulin prom act -3.
`CCOC(=O)c1cccc(NC(=O)c2cccnc2)c1` gave Insulin prom act 9.
CCC(C)Cn1c(C(C)O)nc2ccccc21 (stereo unspecified) was read as Insulin prom act 6.
O=C(CNC(=O)c1cccc(F)c1)N/N=C/c1ccc([N+](=O)[O-])s1 was read as Insulin prom act 7.
Screening Cc1ccc(C(=O)NCc2ccco2)cc1S(=O)(=O)N1CCOCC1 returned Insulin prom act 5.
Screening O=C(Nc1ccccc1)Nc1ccccc1C(=O)NCc1ccccc1 returned Insulin prom act 77*.
For O=c1c(-c2ccco2)[n+]([O-])c2ccccc2n1OCc1ccccn1 the results were Insulin prom act -5.
For Cc1ccc(S(=O)(=O)N(C)C)cc1NC(=O)COC(=O)c1ccc2c(c1)OCO2 the results were Insulin prom act 103.
`CCCCN1C(=O)C(O)(CC(=O)c2ccccc2OC)c2ccccc21` (stereo unspecified) gave Insulin prom act -2.
For COc1ccc(CC(=O)n2nc(-c3ccccc3)nc2NCc2ccco2)cc1 the results were Insulin prom act 642*.
Screening CCOC(=O)C(Cc1c[nH]c2ccccc12)NC(=O)c1ccco1 (stereo unspecified) returned Insulin prom act -9.
`COc1ccc(/C=C/c2ccc(=O)n(Cc3ccccc3)n2)cc1` gave Insulin prom act 8.
Screening CC1CCN(C(=O)CSc2nncn2C)CC1 returned Insulin prom act 3.
Screening Cc1noc(NS(=O)(=O)c2ccc(NC(=O)CCN3C(=O)c4ccccc4C3=O)cc2)c1C returned Insulin prom act 6.
`O=C(CCn1c(=O)[nH]c2ccsc2c1=O)NCc1ccc(F)cc1` gave Insulin prom act 0.
Screening O=C(COC(=O)c1cc(C(F)(F)F)cc(C(F)(F)F)c1)NCc1ccc(Cl)cc1 returned Insulin prom act 9.
CCN(CC)c1ccc(/C=N/NC(=O)c2ccco2)cc1 was read as Insulin prom act 0.
For CC(C)CCN1CCN(Cc2ccc(Sc3nncn3C)o2)CC1CCO (stereo unspecified) the results were Insulin prom act -7.
For O=C(COC(=O)C1Cc2ccccc2CN1C(=O)c1ccccc1Cl)Nc1ccc(N2CCOCC2)cc1 (stereo unspecified) the results were Insulin prom act 8.
Screening OC1CCCN(CC(O)c2ccccc2)C1 (stereo unspecified) returned Insulin prom act 0.
O=C(COC(=O)c1cccnc1Cl)c1ccccc1 was read as Insulin prom act 8.
Screening Cc1c(C(=O)/C=C/c2cccs2)oc2ccc(F)cc12 returned Insulin prom act 3.
O=C(COC(=O)c1cccc(NS(=O)(=O)c2ccc(F)c(F)c2)c1)NC(=O)NC1CCCCC1 was read as Insulin prom act 3.
Cc1cc(NC(=O)c2c(F)cccc2F)n(-c2nc3ccccc3[nH]2)n1 was read as Insulin prom act 9.
For Cc1cc(NCCN2CCCCC2)n2c(nc3ccccc32)c1C#N the results were Insulin prom act 5.
